Measured values published in ChEMBL document CHEMBL4837207, “Discovery of pyrrolo[2,3-d]pyrimidine derivatives as potent Axl inhibitors: Design, synthesis and biological evaluation” (Eur J Med Chem, 2021).

Key:
[1] = molecular target: Hepatocyte growth factor receptor (Homo sapiens, UniProt P08581); experiment: Inhibition of c-MET (unknown origin) by ELISA
[2] = molecular target: T1, Tyrosine-protein kinase receptor UFO (Homo sapiens, UniProt P30530); experiment: Inhibition of AXL (unknown origin) by ELISA
T1 sequence (P30530 whole entry): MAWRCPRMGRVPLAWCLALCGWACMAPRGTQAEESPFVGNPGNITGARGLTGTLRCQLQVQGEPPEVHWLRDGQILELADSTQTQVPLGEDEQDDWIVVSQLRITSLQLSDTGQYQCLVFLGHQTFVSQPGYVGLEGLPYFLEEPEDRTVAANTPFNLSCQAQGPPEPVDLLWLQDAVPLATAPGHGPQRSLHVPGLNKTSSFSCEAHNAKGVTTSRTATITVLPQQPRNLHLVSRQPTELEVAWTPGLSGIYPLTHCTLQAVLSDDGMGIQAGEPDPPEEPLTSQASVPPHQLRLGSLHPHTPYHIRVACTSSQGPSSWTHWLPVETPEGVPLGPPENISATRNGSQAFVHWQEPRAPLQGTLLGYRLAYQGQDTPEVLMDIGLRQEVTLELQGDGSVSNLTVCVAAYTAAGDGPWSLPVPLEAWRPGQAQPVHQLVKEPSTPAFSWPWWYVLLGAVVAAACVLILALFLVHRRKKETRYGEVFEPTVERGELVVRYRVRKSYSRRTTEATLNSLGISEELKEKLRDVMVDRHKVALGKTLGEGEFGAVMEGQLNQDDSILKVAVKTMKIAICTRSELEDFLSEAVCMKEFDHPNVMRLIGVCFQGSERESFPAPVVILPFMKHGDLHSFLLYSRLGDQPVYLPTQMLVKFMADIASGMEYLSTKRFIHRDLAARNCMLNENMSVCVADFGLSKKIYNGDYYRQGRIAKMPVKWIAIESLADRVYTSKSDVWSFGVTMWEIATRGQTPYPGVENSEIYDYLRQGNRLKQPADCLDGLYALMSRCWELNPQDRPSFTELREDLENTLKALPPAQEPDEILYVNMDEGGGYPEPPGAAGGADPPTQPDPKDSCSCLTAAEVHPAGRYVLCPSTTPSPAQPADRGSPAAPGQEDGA

MKN-45 = experiment: Antiproliferative activity against human MKN-45 cells incubated for 72 hrs; type: functional, cell-based; details: MKN-45, 72 h
Method in brief: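 MKN-45 cells (MET-amplified gastric carcinoma) grown in the supplier-recommended medium and serum, seeded at low density and treated the next day across a concentration range for 72 h. Proliferation read by SRB or CCK-8. IC50 obtained from a four-parameter concentration-response fit; mean ± SD of two independent assays.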

BaF3 = experiment: Antiproliferative activity against mouse BaF3 stably expressing human TEL-AXL incubated for 72 hrs; type: functional, cell-based; details: BaF3, 72 h
[3] = AUC (0 to infinity) in Sprague-Dawley rat at 3 mg/kg, po via gavage measured up to 24 hrs by LC-MS analysis; type: ADME, organism-based; parameters: route oral, dose 3 mg/kg, time <=24; details: in vivo
Method in brief: (§1)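 Male Sprague-Dawley rats (n = 3) dosed once by oral gavage at 3 mg/kg as a solution in 5% DMSO/95% (0.5% CMC-Na). Blood sampled at 0.25, 0.5, 1, 2, 4, 6, 8 and 24 h, kept on wet ice, serum separated by centrifugation and stored at -20 °C. Serum levels measured by LC-MS/MS; parameters reported as means.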

[4] = Tmax in Sprague-Dawley rat at 3 mg/kg, po via gavage measured up to 24 hrs by LC-MS analysis; type: ADME, organism-based; details: in vivo; method in brief: as §1
[5] = Half life in Sprague-Dawley rat at 3 mg/kg, po via gavage measured up to 24 hrs by LC-MS analysis; type: ADME, organism-based; details: in vivo; method in brief: as §1
[6] = Cmax in Sprague-Dawley rat at 3 mg/kg, po via gavage measured up to 24 hrs by LC-MS analysis; type: ADME, organism-based; parameters: route oral, dose 3 mg/kg, time <=24; details: in vivo; method in brief: as §1

Sequence of Hepatocyte growth factor receptor (P08581 whole entry): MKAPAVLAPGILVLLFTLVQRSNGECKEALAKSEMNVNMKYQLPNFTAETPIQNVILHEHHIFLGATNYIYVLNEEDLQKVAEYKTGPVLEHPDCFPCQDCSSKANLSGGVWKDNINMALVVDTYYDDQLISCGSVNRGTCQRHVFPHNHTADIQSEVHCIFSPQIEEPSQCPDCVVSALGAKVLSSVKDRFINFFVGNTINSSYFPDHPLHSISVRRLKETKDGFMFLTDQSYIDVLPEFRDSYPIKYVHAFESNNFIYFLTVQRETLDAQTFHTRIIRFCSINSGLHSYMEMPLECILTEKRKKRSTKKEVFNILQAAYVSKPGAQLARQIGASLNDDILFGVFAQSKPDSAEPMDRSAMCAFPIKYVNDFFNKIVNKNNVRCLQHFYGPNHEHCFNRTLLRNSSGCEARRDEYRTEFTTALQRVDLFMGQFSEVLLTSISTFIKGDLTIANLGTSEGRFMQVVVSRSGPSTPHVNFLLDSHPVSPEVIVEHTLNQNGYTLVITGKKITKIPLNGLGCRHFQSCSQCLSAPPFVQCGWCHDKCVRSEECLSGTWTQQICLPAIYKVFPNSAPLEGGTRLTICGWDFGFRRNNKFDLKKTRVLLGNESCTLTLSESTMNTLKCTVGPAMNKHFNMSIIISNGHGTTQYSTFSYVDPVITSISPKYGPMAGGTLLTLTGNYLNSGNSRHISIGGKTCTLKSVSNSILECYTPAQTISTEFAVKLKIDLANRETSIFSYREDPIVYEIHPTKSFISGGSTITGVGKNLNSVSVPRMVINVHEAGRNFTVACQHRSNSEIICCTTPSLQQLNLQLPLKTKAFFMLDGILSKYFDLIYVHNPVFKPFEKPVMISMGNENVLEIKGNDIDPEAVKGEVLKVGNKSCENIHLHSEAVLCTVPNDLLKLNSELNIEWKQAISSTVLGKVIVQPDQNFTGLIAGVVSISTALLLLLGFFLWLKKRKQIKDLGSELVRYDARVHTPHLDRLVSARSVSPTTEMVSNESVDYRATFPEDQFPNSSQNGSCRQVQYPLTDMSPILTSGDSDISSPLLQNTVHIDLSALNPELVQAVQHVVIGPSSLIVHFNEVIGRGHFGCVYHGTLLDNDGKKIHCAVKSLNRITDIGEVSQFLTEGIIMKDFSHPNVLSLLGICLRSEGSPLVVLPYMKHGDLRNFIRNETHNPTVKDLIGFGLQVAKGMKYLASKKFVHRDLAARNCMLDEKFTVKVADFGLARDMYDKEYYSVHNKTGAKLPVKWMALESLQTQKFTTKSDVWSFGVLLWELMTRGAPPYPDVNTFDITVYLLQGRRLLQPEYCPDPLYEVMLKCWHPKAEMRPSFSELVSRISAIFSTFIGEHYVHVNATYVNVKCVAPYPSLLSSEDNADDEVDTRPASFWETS

SMILES | IC50 [1] [nM] | IC50 [2] [nM] | IC50 (MKN-45) [nM] | IC50 (BaF3) [nM] | AUC(0-inf) [3] [ng·h/mL] | Tmax [4] [h] | half-life [5] [h] | Cmax [6] [ng/mL]
CC(C)n1cc(C(=O)Nc2ccc(-c3cn(C)c4ncnc(N)c34)cc2)c(=O)c(-c2ccc(F)cc2)c1 | 18.4 | 0.4 | 85.3 | < 1 | – | – | – | –
Cn1cc(-c2cc(F)c(NC(=O)c3cn(CC4CCOCC4)cc(-c4ccc(F)cc4)c3=O)cc2F)c2c(N)ncnc21 | 3.3 | 0.5 | 53.7 | < 1 | – | – | – | –
Cn1cc(-c2ccc(NC(=O)c3cn(CC4CCOCC4)cc(-c4ccc(F)cc4)c3=O)cc2F)c2c(N)ncnc21 | 2.4 | 0.8 | 93.7 | < 1 | – | – | – | –
COCCCn1cc(C(=O)Nc2ccc(-c3cn(C)c4ncnc(N)c34)cc2)c(=O)c(-c2ccc(F)cc2)c1 | 16.7 | > 10 | – | – | – | – | – | –
Cn1cc(-c2ccc(NC(=O)c3cn(CC4CCOCC4)cc(-c4ccc(F)cc4)c3=O)c(Cl)c2)c2c(N)ncnc21 | 40.5 | 3.7 | – | – | – | – | – | –
Cn1cc(-c2ccc(NC(=O)c3cn(CC4CCOCC4)cc(-c4ccc(F)cc4)c3=O)c(F)c2)c2c(N)ncnc21 | 7.3 | 0.2 | 210 | < 1 | – | – | – | –
Cn1cc(-c2ccc(NC(=O)c3cn(CC4CCCCC4)cc(-c4ccc(F)cc4)c3=O)cc2)c2c(N)ncnc21 | 4.8 | 2.3 | – | – | – | – | – | –
Cn1cc(-c2ccc(NC(=O)c3cn(CC4CCOCC4)cc(-c4ccc(F)cc4F)c3=O)cc2)c2c(N)ncnc21 | 19.8 | 0.8 | 501 | < 1 | – | – | – | –
Cn1cc(C(=O)Nc2ccc(-c3cn(C)c4ncnc(N)c34)cc2)c(=O)c(-c2ccc(F)cc2)c1 | 24.5 | 5 | – | – | – | – | – | –
C[C@@H](Oc1cc(-c2cnn(C3CCNCC3)c2)cnc1N)c1c(Cl)ccc(F)c1Cl [CRIZOTINIB] | – | – | 15 | – | – | – | – | –
CN(C)C(=O)Cn1cc(C(=O)Nc2ccc(-c3cn(C)c4ncnc(N)c34)cc2)c(=O)c(-c2ccc(F)cc2)c1 | 18.4 | 0.5 | > 1000 | > 100 | – | – | – | –
Cn1cc(-c2ccc(NC(=O)c3cn(C4CCOCC4)cc(-c4ccc(F)cc4)c3=O)cc2)c2c(N)ncnc21 | 13.1 | 1.1 | – | – | – | – | – | –
Cc1cc(-c2cn(C)c3ncnc(N)c23)ccc1NC(=O)c1cn(CC2CCOCC2)cc(-c2ccc(F)cc2)c1=O | 33.8 | 4 | – | – | – | – | – | –
Cc1nc(N)c2c(-c3ccc(NC(=O)c4cn(CC5CCOCC5)cc(-c5ccc(F)cc5)c4=O)cc3)cn(C)c2n1 | 159 | 5.1 | – | – | – | – | – | –
Cn1cc(-c2ccc(NC(=O)c3cn(CC4CCCO4)cc(-c4ccc(F)cc4)c3=O)cc2)c2c(N)ncnc21 (configuration not stated) | 3.1 | 1.2 | – | – | – | – | – | –
Cn1cc(-c2ccc(NC(=O)c3cn(CC4CCOCC4)cc(-c4ccccc4)c3=O)cc2)c2c(N)ncnc21 | 20.6 | 1 | 318 | < 1 | – | – | – | –
Nc1ncnc2[nH]cc(-c3cc(F)c(NC(=O)c4cn(CC5CCOCC5)cc(-c5ccc(F)cc5)c4=O)cc3F)c12 | 1.7 | 0.4 | 29.8 | < 1 | 385 | 0.83 | 1.37 | 330

Results, then the compound that gave them:

IC50 [1] [nM] | IC50 [2] [nM] | IC50 (MKN-45) [nM] | IC50 (BaF3) [nM] | AUC(0-inf) [3] [ng·h/mL] | Tmax [4] [h] | half-life [5] [h] | Cmax [6] [ng/mL] | SMILES
17 | 2.7 | – | – | – | – | – | – | Nc1ncnc2c1c(-c1ccc(NC(=O)c3cn(CC4CCOCC4)cc(-c4ccc(F)cc4)c3=O)cc1)cn2CCN1CCOCC1
215 | 2.8 | – | – | – | – | – | – | CN(C)CCn1cc(-c2ccc(NC(=O)c3cn(CC4CCOCC4)cc(-c4ccc(F)cc4)c3=O)cc2)c2c(N)ncnc21
95.4 | 3 | – | – | – | – | – | – | Cn1cc(-c2ccc(NC(=O)c3cn(CC4CCOCC4)cc(-c4cccc(F)c4)c3=O)cc2)c2c(N)ncnc21
33.1 | 0.4 | 826 | < 1 | – | – | – | – | Cn1cc(-c2ccc(NC(=O)c3cn(CC4CCOCC4)cc(-c4ccc(C(F)(F)F)cc4)c3=O)cc2)c2c(N)ncnc21
12.3 | 0.2 | 347 | < 1 | – | – | – | – | Cn1cc(-c2ccc(NC(=O)c3cn(CC4CCOCC4)cc(-c4ccc(Cl)cc4)c3=O)cc2)c2c(N)ncnc21
4.4 | 0.2 | 77.9 | < 1 | – | – | – | – | Nc1ncnc2[nH]cc(-c3ccc(NC(=O)c4cn(CC5CCOCC5)cc(-c5ccc(F)cc5)c4=O)cc3)c12
5.1 | 1.8 | – | – | – | – | – | – | CCCn1cc(-c2ccc(NC(=O)c3cn(CC4CCOCC4)cc(-c4ccc(F)cc4)c3=O)cc2)c2c(N)ncnc21
7.1 | 0.1 | 248 | < 1 | – | – | – | – | Cn1cc(-c2ccc(NC(=O)c3cn(CC4CCOCC4)cc(-c4ccc(F)cc4)c3=O)cc2)c2c(N)ncnc21
